Results on six compounds are retold here after ChEMBL document CHEMBL1127847, “Cyclic GMP phosphodiesterase inhibitors. 2. Requirement of 6-substitution of quinazoline derivatives for potent and selective inhibitory activity” (J Med Chem, 1994).

For assay [1], the species on record is Sus scrofa. The assay can be described thus: Relaxant effect on PGF2-alpha precontracted porcine coronary arteries. The class given is functional, organism-based. The procedure, abridged: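 Porcine coronary strips held at 1 g resting tension. Endothelium confirmed by 7 × 10^-9 M bradykinin relaxation after 50 mM KCl. Contraction with PGF2α (final 10^-5 M); at plateau, cumulative concentration-relaxation curves built. Relaxation expressed as % of PGF2α contraction. EC50 from the log cumulative plot, mean ± SEM (n given).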

Assay [2] addresses T1, Phosphodiesterase 3A (Sus scrofa, UniProt Q9XSW7).
T1 sequence (Q9XSW7 whole entry): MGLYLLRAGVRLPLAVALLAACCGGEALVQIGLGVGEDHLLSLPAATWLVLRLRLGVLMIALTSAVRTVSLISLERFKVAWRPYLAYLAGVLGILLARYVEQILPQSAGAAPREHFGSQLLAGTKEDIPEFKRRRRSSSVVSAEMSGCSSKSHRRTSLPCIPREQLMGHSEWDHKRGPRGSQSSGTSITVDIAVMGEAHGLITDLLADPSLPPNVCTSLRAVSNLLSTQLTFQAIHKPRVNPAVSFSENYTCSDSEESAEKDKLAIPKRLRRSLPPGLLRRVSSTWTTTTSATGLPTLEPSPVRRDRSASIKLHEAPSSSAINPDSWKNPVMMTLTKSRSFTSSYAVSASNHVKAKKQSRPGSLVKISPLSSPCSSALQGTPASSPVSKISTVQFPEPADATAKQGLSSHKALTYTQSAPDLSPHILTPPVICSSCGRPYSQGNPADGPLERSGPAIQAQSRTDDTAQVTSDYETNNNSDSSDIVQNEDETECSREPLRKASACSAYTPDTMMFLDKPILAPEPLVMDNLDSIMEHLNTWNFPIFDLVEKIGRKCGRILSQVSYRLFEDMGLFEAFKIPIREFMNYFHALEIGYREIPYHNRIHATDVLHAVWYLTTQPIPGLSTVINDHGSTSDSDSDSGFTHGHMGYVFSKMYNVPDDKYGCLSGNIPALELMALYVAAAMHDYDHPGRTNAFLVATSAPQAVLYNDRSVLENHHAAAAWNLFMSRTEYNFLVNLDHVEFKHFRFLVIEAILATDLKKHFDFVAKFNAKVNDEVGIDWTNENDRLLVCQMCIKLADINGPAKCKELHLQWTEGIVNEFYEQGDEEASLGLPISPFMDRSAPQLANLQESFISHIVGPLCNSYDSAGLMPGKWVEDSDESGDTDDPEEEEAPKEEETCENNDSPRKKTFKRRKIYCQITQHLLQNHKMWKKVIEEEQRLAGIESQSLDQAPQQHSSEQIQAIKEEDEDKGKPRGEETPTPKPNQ
As to the kind of experiment: Inhibition of cGMP-inhibited PDE 3 from porcine aorta. The procedure, abridged: (§1)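 Porcine aorta PDE isozyme, two-step radioisotopic assay with 1 µM [3H]substrate: cGMP for type I, cAMP for types II, III and IV. Compounds dissolved in DMSO, diluted in assay buffer over 10^-8 to 10^-4 M, final DMSO under 0.4% (v/v). IC50 taken from the log concentration-inhibition plot (at least three points), mean ± SEM of at least three experiments.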

For assay [3], the target named is T2, Phosphodiesterase 4A (Sus scrofa, UniProt O77823).
T2 sequence (O77823 whole entry): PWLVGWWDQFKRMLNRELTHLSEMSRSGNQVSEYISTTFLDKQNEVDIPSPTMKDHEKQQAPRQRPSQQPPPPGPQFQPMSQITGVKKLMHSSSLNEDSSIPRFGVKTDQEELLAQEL
The assay can be described thus: Inhibition of cAMP specific-PDE 4 from porcine aorta. The procedure, abridged:
as §1

The target in assay [4] is Phosphodiesterase 1 (Homo sapiens, UniProt P54750+Q01064+Q14123). As to the kind of experiment: Inhibition of Ca++ calmodulin dependent-PDE 1 from porcine aorta. It counts as protein assay, Sus scrofa. The conditions noted are these: target entry is the homologue from another species. The procedure, abridged:
as §1

Assay [5] has as its target cGMP-dependent 3',5'-cyclic phosphodiesterase (Homo sapiens, UniProt O00408). As to the kind of experiment: Inhibition of cGMP stimulated-PDE 2 from porcine aorta. Also on record: species or system Sus scrofa. The conditions noted are these: target entry is the homologue from another species. In outline: as §1

For orientation: EC50 means the concentration at which the effect is half-maximal. Usually IC50 stands for the concentration at which inhibition is half-maximal. Low values mean higher potency, high ones lower potency.

Each structure is given as a SMILES string.

cGMP-dependent 3',5'-cyclic phosphodiesterase, sequence (O00408 whole entry): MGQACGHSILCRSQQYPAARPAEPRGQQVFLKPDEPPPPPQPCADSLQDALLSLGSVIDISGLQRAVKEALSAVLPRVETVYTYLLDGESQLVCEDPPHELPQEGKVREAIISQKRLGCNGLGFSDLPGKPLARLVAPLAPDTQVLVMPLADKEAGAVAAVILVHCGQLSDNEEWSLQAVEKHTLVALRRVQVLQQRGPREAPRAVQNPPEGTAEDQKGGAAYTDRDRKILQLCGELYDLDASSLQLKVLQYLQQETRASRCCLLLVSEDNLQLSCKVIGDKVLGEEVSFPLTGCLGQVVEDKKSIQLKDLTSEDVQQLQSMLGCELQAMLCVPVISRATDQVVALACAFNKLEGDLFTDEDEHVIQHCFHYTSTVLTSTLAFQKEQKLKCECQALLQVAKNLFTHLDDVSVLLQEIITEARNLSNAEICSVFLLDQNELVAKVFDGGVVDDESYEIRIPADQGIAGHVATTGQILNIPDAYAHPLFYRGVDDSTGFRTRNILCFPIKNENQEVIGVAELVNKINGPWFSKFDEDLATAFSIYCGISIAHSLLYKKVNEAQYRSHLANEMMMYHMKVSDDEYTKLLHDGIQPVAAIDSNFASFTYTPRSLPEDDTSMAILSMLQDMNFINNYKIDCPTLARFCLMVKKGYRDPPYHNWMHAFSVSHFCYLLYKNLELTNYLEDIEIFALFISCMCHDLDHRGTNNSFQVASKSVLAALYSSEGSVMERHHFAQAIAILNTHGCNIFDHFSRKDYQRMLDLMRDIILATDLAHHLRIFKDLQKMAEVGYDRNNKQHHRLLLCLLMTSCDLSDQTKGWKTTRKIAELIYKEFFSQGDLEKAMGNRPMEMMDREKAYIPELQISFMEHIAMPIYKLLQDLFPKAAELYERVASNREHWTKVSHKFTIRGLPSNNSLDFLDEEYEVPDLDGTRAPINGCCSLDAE

On to `COc1cc2c(NCc3ccc4c(c3)OCO4)ncnc2c(OC)c1OC`, for which, in assay [1], the EC50 amounted to 2.13 µM.
Consider `CSc1ccc2ncnc(NCc3ccc4c(c3)OCO4)c2c1`, for which the IC50 in assay [2], in assay [3], in assay [4] and in assay [5] was above 100 µM each time. Moreover, a half-maximal effect in assay [1] (EC50) was put at 0.12 µM.
In the case of `COc1ccc2ncnc(NCc3ccc4c(c3)OCO4)c2c1`, the 50% effective concentration (EC50) in assay [1] is 1.19 µM. Further, the half-maximal inhibitory concentration (IC50) in assay [3], in assay [4] and in assay [5] was above 100 µM throughout.
Turning to `Clc1ccc2ncnc(NCc3ccc4c(c3)OCO4)c2c1`, the IC50 in assay [2], in assay [3], in assay [4] and in assay [5] was above 100 µM each time. The compound also had a concentration for a half-maximal effect (EC50) in assay [1] of 0.19 µM.
For the compound `N#Cc1ccc2ncnc(NCc3ccc4c(c3)OCO4)c2c1`, the IC50 in assay [2], in assay [3], in assay [4] and in assay [5] was above 100 µM throughout. In assay [1], this compound showed an EC50 of 0.3 µM.
Turning to `Cc1ccc2ncnc(NCc3ccc4c(c3)OCO4)c2c1`, the IC50 in assay [2], in assay [3], in assay [4] and in assay [5] was above 100 µM each time. The compound further yielded an EC50 in assay [1] of 1.56 µM.
